Source: ChEMBL document CHEMBL1142301, “2'-deoxy cyclic adenosine 5'-diphosphate ribose derivatives: importance of the 2'-hydroxyl motif for the antagonistic activity of 8-substituted cADPR derivatives” (J Med Chem, 2008)
Activity calls are given as the source filed them. The calls are words filed in the database; no cut-off is given here.

Experiments:
Jurkat [1] = assay: Agonist activity at human cADPR receptor in Jurkat T cells assessed as stimulation of calcium release at 100 uM; type: functional, cell-based
Method in brief: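 Saponin-permeabilized Jurkat T cells in intracellular buffer (20 mM HEPES, 110 mM KCl, 2 mM MgCl2, 5 mM KH2PO4, 10 mM NaCl, pH 7.2) with no extracellular Ca2+. Cells were kept on ice 2 h to reseal stores, then reloaded with ATP plus creatine phosphate/creatine kinase. Compound was added once stores were refilled. Ca2+ read by fura2 free acid (ex 340/380, em 495 nm), calibrated with CaCl2 and EGTA/Tris.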

Jurkat [2] = assay: Antagonist activity at human cADPR receptor in Jurkat T cells assessed as inhibition of inositol-1,4,5-triphosphate-induced calcium release; type: functional, cell-based
Method in brief: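 Permeabilized, store-reloaded Jurkat T cells in pH 7.2 intracellular buffer with fura2 free acid (ex 340/380 nm, em 495 nm). Analogues were tested at 100 µM against Ca2+ release triggered by 4 µM InsP3.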

Jurkat [3] = assay: (§1) Antagonist activity at human cADPR receptor in Jurkat T cells assessed as inhibition of cyclic ADP-ribose-induced calcium release; type: functional, cell-based
Method in brief: (§2)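 Jurkat T cells were saponin-permeabilized, resealed 2 h on ice and reloaded with Ca2+ via ATP and a creatine phosphate/creatine kinase regenerating system, in pH 7.2 KCl/HEPES intracellular buffer. Analogue inhibition of Ca2+ release evoked by 30 µM cADPR was followed by fura2 ratio (340/380 nm ex, 495 nm em), calibrated per run. IC50 values were taken from concentration–response curves.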

[4] = as §1; type: functional, cell-based; method in brief: as §2
Lytechinus pictus [5] = assay: (§3) Agonist activity at human cADPR receptor in sea urchin egg homogenates assessed as stimulation of calcium release; type: functional, tissue-based
Method in brief: (§4)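 Lytechinus pictus eggs were spawned by intracoelomic 0.5 M KCl, dejellied and washed. Eggs were homogenized in 250 mM K gluconate, 250 mM N-methylglucamine, 20 mM HEPES, 1 mM MgCl2, pH 7.2, with 1 mM ATP, creatine kinase, phosphocreatine and protease inhibitors. Ca2+ read with 3 µM fluo-3 at 17 °C (ex 506, em 526 nm) in stirred homogenate. EC50/IC50 values come from concentration–response curves.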

Lytechinus pictus [6] = assay: Agonist activity at human cADPR receptor in intact sea urchin egg assessed as stimulation of calcium release; type: functional
Method in brief: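 Intact Lytechinus pictus eggs were microinjected with rhod dextran (~10 µM intracellular), then exposed to 100 or 400 µM analogue in the bath. Ca2+ was imaged by confocal microscopy (ex 543 nm, em >560 nm).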

[7] = as §3; type: functional, tissue-based, Lytechinus pictus; method in brief: as §4
[8] = Antagonist activity at cADPR receptor in sea urchin egg homogenates assessed as inhibition of calcium release; type: functional, tissue-based, Lytechinus pictus; method in brief: as §4
Jurkat [9] = assay: Agonist activity at human cADPR receptor in Jurkat T cells assessed as stimulation of calcium release at 100 uM

SMILES	Activity (Jurkat [1])	Activity (Jurkat [2])	IC50 [4]	further results
Nc1c2ncn3c2nc[n+]1[C@@H]1O[C@H](COP(=O)([O-])OP(=O)(O)OC[C@H]2O[C@@H]3[C@H](O)[C@@H]2O)[C@@H](O)[C@H]1O	Active	inactive	–	–
Nc1c2ccn3c2nc[n+]1[C@@H]1O[C@H](COP(=O)([O-])OP(=O)(O)OC[C@H]2O[C@@H]3C[C@@H]2O)[C@@H](O)[C@H]1O	Active	–	–	Activity (Jurkat [3]): inactive
Nc1c2nc(-c3ccccc3)n3c2nc[n+]1[C@@H]1O[C@H](COP(=O)([O-])OP(=O)(O)OC[C@H]2O[C@@H]3[C@H](O)[C@@H]2O)[C@@H](O)[C@H]1O	Active	–	–	–
Nc1c2nc(Br)n3c2nc[n+]1[C@@H]1O[C@H](COP(=O)([O-])OP(=O)(O)OC[C@H]2O[C@@H]3[C@H](O)[C@@H]2O)[C@@H](O)[C@H]1O	Active	inactive	10 µM	–
Nc1c2nc(Br)n3c2nc[n+]1[C@@H]1O[C@H](COP(=O)([O-])OP(=O)(O)OC[C@H]2O[C@@H]3C[C@@H]2O)[C@@H](O)[C@H]1O	Active	–	–	Activity (Lytechinus pictus [5]): Active; Activity (Lytechinus pictus [6]): Active
Nc1nc2c(N)[n+]3cnc2n1[C@H]1C[C@H](O)[C@@H](COP(=O)(O)OP(=O)([O-])OC[C@H]2O[C@@H]3[C@H](O)[C@@H]2O)O1	Active	inactive	6 µM	EC50 [7]: > 89 µM; IC50 [8]: 0.22 µM
Nc1c2nc(-c3ccccc3)n3c2nc[n+]1[C@@H]1O[C@H](COP(=O)([O-])OP(=O)(O)OC[C@H]2O[C@@H]3C[C@@H]2O)[C@@H](O)[C@H]1O	Active	–	–	–
COc1nc2c(N)[n+]3cnc2n1[C@H]1C[C@H](O)[C@@H](COP(=O)(O)OP(=O)([O-])OC[C@H]2O[C@@H]3[C@H](O)[C@@H]2O)O1	Active	inactive	8 µM	–
Nc1nc2c(N)[n+]3cnc2n1[C@@H]1O[C@H](COP(=O)(O)OP(=O)([O-])OC[C@H]2O[C@@H]3[C@H](O)[C@@H]2O)[C@@H](O)[C@H]1O	Active	inactive	0.2 µM	Activity (Jurkat [9]): Active; EC50 [7]: 89 µM; IC50 [8]: 0.105 µM
